Source: ChEMBL document CHEMBL4052610, “Evaluation of Dual 5-Lipoxygenase/Microsomal Prostaglandin E2 Synthase-1 Inhibitory Effect of Natural and Synthetic Acronychia-Type Isoprenylated Acetophenones” (J Nat Prod, 2017)
The source made the active and inactive calls. No cut-off for these calls is given here.

Tests used:
[1] = molecular target: T1, Polyunsaturated fatty acid 5-lipoxygenase (Homo sapiens, UniProt P09917); assay: Inhibition of 5-LO in human peripheral blood neutrophils using arachidonic acid as substrate preincubated for 15 mins followed by substrate addition measured after 10 mins in presence of Ca2+ ionophore A23187 by RP-HPLC analysis
T1 sequence (P09917 whole entry): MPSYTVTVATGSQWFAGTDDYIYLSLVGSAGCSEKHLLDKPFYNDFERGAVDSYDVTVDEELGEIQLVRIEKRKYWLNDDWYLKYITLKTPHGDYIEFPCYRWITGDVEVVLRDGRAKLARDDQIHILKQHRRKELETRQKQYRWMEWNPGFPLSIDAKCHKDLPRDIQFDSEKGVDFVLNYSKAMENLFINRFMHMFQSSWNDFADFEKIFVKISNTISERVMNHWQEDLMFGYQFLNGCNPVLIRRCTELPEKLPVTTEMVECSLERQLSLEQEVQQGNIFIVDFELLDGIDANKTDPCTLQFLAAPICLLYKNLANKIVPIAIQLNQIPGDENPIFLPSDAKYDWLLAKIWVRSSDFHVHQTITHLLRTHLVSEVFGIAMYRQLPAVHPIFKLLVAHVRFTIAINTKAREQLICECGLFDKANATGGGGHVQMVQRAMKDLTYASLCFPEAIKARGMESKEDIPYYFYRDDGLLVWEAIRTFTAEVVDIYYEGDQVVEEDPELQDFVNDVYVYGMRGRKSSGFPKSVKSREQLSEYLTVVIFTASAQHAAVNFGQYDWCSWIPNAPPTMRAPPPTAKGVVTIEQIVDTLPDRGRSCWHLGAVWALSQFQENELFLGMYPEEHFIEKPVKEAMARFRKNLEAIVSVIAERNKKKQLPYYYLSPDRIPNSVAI

[2] = molecular target: T2, Polyunsaturated fatty acid 5-lipoxygenase (Homo sapiens) (UniProt P09917); assay: Inhibition of human recombinant 5-LO expressed in Escherichia coli MV1190 assessed as residual activity at 10 uM using arachidonic acid as substrate preincubated for 10 mins followed by substrate addition measured after 10 mins by RP-HPLC analysis relative to control
T2 sequence (whole entry): T1 sequence (P09917 whole entry)
Summary of the method: (§1)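 Human 5-LO expressed in E. coli MV1190, partially purified on ATP-agarose, diluted in PBS with 1 mM EDTA and 1 mM ATP. Held 10 min at 4 °C with compound, warmed 30 s to 37 °C, started with 2 mM CaCl2 plus 20 μM AA. Run 10 min at 37 °C, stopped with methanol. LTB4 trans-isomers and 5-H(p)ETE measured by RP-HPLC. IC50 from 4–5 concentrations; n = 3–4.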

[3] = molecular target: T3, Prostaglandin E synthase (Homo sapiens, UniProt O14684); assay: Inhibition of human A549 cell microsomal membrane-derived mPGES-1 assessed as reduction in conversion of PGH2 to PGE2 preincubated for 15 mins followed by PGH2 addition measured after 1 min by RP-HPLC analysis; type: cell-based
T3 sequence (O14684 whole entry): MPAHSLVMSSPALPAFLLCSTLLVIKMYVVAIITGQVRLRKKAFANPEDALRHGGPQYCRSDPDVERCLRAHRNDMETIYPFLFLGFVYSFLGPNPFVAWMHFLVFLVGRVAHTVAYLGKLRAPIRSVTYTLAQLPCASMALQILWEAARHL

[4] = system: Neutrophil; assay: Cytotoxicity against human neutrophils assessed as reduction in cell viability up to 10 uM up to 30 mins by light microscopic and trypan blue exclusion assay; type: cell-based; conditions: 0.5 h
Summary of the method: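 Isolated human blood neutrophils (dextran sedimentation, Nycoprep, hypotonic lysis) in PBS pH 7.4 with 1 mg/mL glucose and 1 mM CaCl2. Compounds tested up to 10 μM for 30 min. Viability scored by light microscopy with trypan blue exclusion.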

[5] = molecular target: T1, Polyunsaturated fatty acid 5-lipoxygenase; assay: Inhibition of human recombinant 5-LO expressed in Escherichia coli MV1190 using arachidonic acid as substrate preincubated for 10 mins followed by substrate addition measured after 10 mins by RP-HPLC analysis; summary of the method: as §1
[6] = system: Mus musculus; assay: Anti inflammatory activity in CD-1 mouse assessed as reduction in zymosan-induced LTC4 by measuring LTC4 level in peritoneal exudates at 10 mg/kg, ip preincubated for 30 mins followed by zymosan addition measured after 30 mins by enzyme immunoassay (reference value: 92.2 +/- 12.8 ng/ml); type: functional
[7] = molecular target: T2, Polyunsaturated fatty acid 5-lipoxygenase (Homo sapiens); assay: Reversible inhibition of human recombinant 5-LO expressed in Escherichia coli MV1190 using arachidonic acid as substrate preincubated for 15 mins followed by 10 fold dilution measured after 10 mins by RP-HPLC analysis
Summary of the method: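 Semipurified recombinant human 5-LO in the cell-free assay (2 mM CaCl2, 20 μM AA, 10 min at 37 °C, RP-HPLC read-out). Reversibility tested by wash-out using 10-fold dilution. Means ± SEM, n = 3–4.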

[8] = system: Mus musculus; assay: Anti inflammatory activity in CD-1 mouse assessed as reduction in zymosan-induced LTC4 level in peritoneal exudates at 10 mg/kg, ip preincubated for 30 mins followed by zymosan addition measured after 30 mins by enzyme immunoassay relative to control; type: functional; set-up: scale not given: the % may be the effect or the level left
[9] = system: Mus musculus; assay: Anti inflammatory in CD-1 mouse assessed as reduction in zymosan-induced inflammatory cell infiltration level in peritoneal exudates at 10 mg/kg, ip preincubated for 30 mins followed by zymosan addition measured after 4 hr relative to control; type: functional; set-up: scale not given: the % may be the effect or the level left
[10] = system: Mus musculus; assay: Anti inflammatory activity in CD-1 mouse assessed as reduction in zymosan-induced PGE2 by measuring PGE2 level in peritoneal exudates at 10 mg/kg, ip preincubated for 30 mins followed by zymosan addition measured after 30 mins by enzyme immunoassay (reference value: 10.5 +/- 1.34 ng/ml); type: functional
[11] = system: Mus musculus; assay: (§2) Anti inflammatory in CD-1 mouse assessed as reduction in zymosan-induced inflammatory cell infiltration by measuring inflammatory cell level in peritoneal exudates at 10 mg/kg, ip preincubated for 30 mins followed by zymosan addition measured after 4 hrs […] (reference value: 7.3 +/- 0.72 10^6); type: functional
[12] = molecular target: T2, Polyunsaturated fatty acid 5-lipoxygenase (Homo sapiens); assay: Competitive inhibition of human recombinant 5-LO expressed in Escherichia coli MV1190 using different concentration of arachidonic acid as substrate preincubated for 15 mins followed by substrate addition measured after 10 mins by RP-HPLC analysis; conditions: in the assay text read “preincubated for 10 mins” for “preincubated for 15 mins”
Summary of the method: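 Semipurified recombinant human 5-LO assayed in the cell-free format with CaCl2 and varying AA concentrations, products measured by RP-HPLC. Representative experiment of three independent runs.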

[13] = system: Mus musculus; assay: Anti inflammatory activity in CD-1 mouse assessed as reduction in zymosan-induced PGE2 by measuring PGE2 level in peritoneal exudates at 5 mg/kg, ip preincubated for 30 mins followed by zymosan addition measured after 30 mins by enzyme immunoassay (reference value: 10.5 +/- 1.34 ng/ml); type: functional
[14] = system: Mus musculus; assay: as §2, with “at 5” for “at 10”; type: functional

| Compound | IC50 [1] [µM] | Activity [2] [%] | IC50 [3] [µM] | Activity [4] | IC50 [5] [µM] | further results |
| --- | --- | --- | --- | --- | --- | --- |
| COc1c(CC=C(C)C)c(O)c(C(CC(C)C)c2c(O)c(C(C)=O)c(O)c3c2OC(C(C)(C)O)C3)c(O)c1C(C)=O (configuration not stated) [ACROFOLIONE A] | 7.3 | < 50 | 1.3 | Non-Toxic | 5.3 |  |
| CC(=O)c1c(O)c(C(CC(C)C)c2c(O)c3c(c(C(C)=O)c2O)OC(C)(C)C=C3)c(O)c2c1OC(C)(C)C=C2 | > 10 | < 50 | 1.2 | Non-Toxic | 2.4 |  |
| COc1c(CC=C(C)C)c(O)c(C(CC(C)C)c2c(O)c(CC=C(C)C)c(O)c(C(C)=O)c2O)c(O)c1C(C)=O (configuration not stated) | 2.3 | < 50 | 1.1 | Non-Toxic | 2.7 |  |
| CC(c1cc2ccccc2s1)N(O)C(N)=O (configuration not stated) [ZILEUTON] |  |  |  |  |  | Activity [6]: 65 ng/mL |
| C=C(C)[C@@H](O)Cc1c(O)c(C(C)=O)c(O)c(C(CC(C)C)c2c(O)c(CC=C(C)C)c(OC)c(C(C)=O)c2O)c1O (some centres not stated) | 6.3 | < 50 | 1.1 | Non-Toxic | 2.5 |  |
| CC(=O)c1c(O)c(CC=C(C)C)c(O)c(C(CC(C)C)c2c(O)c(CC=C(C)C)c(O)c(C(C)=O)c2O)c1O | > 10 | > 50 | > 10 | Non-Toxic | > 10 |  |
| C=C(C)C1Cc2c(O)c(C(CC(C)C)c3c(O)c4c(c(C(C)=O)c3O)OC(C(=C)C)C4)c(O)c(C(C)=O)c2O1 (configuration not stated) | 5 | < 50 | > 10 | Non-Toxic | > 10 |  |
| CC(=O)c1c(O)c(C/C=C(/C)CCC=C(C)C)c(O)c(C(CC(C)C)c2c(O)c(C/C=C(\C)CCC=C(C)C)c(O)c(C(C)=O)c2O)c1O (configuration not stated) | > 10 | < 50 | 5.34 | Non-Toxic | 3.6 |  |
| CC(=O)c1c(O)cc(O)c(CC=C(C)C)c1O |  |  | > 10 | Non-Toxic |  |  |
| COc1c(CC=C(C)C)c(O)c(C(CC(C)C)c2c(O)c3c(c(C(C)=O)c2O)OC(C)(C)C=C3)c(O)c1C(C)=O (configuration not stated) | > 10 | < 50 | 4.2 | Non-Toxic | 6 |  |
| CC(=O)c1c(O)cc(O)c(C/C=C(\C)CCC=C(C)C)c1O | 1.4 | < 50 | 3.5 | Non-Toxic | 1 | inhibition [7]: Active; Activity [8]: 38%; Activity [9]: 32%; Activity [10]: 11.3 ng/mL; Activity [6]: 57.3 ng/mL; Activity [11]: 5 ×10⁶ No_unit; inhibition [12]: inactive |
| COc1c(CC=C(C)C)c(O)c(C(CC(C)C)c2c(O)c(C(C)=O)c(O)c3c2OC(C)(C)C(O)C3)c(O)c1C(C)=O (configuration not stated) | 5 | < 50 | 1.9 | Non-Toxic | 2 |  |
| COc1c(CC=C(C)C)c(O)c(C(CC(C)C)c2c(O)c3c(c(C(C)=O)c2O)OC(C(C)(C)O)C3)c(O)c1C(C)=O (configuration not stated) | 4.5 | < 50 | 1.1 | Non-Toxic | > 10 |  |
| COc1c(CC=C(C)C)c(O)c(C(CC(C)C)c2c(O)c3c(c(C(C)=O)c2O)OC(C)(C)C(O)C3)c(O)c1C(C)=O (configuration not stated) | 5.3 | < 50 | 2.7 | Non-Toxic | 7.3 |  |
| COc1ccc2c(c1)c(CC(=O)O)c(C)n2C(=O)c1ccc(Cl)cc1 [INDOMETHACIN] |  |  |  |  |  | Activity [13]: 3.52 ng/mL; Activity [14]: 2.08 ×10⁶ No_unit |
| CC(=O)c1c(O)cc(O)c(C(CC(C)C)c2c(O)cc(O)c(C(C)=O)c2O)c1O | 6.3 | < 50 | 1 | Non-Toxic | 1.7 |  |
